In ChEMBL document CHEMBL1123487, “Zwitterionic 3'-O-acyl derivatives of thymidine 5'-phosphate as potential sources of intracellular thymidine 5'-phosphate in cells in culture” (J Med Chem, 1986):
Values joined by “and” are separate entries in the source; they are usually repeats but may differ in a detail not shown here. Equal entries are not always repeated. One block for each compound: values may come before it.

Assays:
[1] = Compound was evaluated for the Hydrolysis rate in aqueous 50 mM Potassium Phosphate; assay type: ADME; settings: aqueous potassium phosphate buffer
In short: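 5 mM ester in aqueous 50 mM potassium phosphate, pH 7.6, held at 37 °C. Release of free nucleotide followed by paper electrophoresis at pH 3.6 (thymidine release by silica TLC, UV inspection). log(residual ester) plotted against time; t1/2 read graphically from the linear pseudo-first-order plot.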

L929 [2] = assay: Rate of incorporation of [3H]-dC into DNA in mouse L929 cells at 10e-4 concentration; units=cpm/hx 5*10e5 cells; assay type: functional
L929 [3] = assay: Rate of incorporation of [3H]dC into DNA in mouse L929 cells at 10e-4 concentration; units=cpm/hx 5*10e5 cells; assay type: functional
L929 [4] = assay: Stimulation of DNA synthesis in L929 cells in the absence of 5'-NH2-dT; assay type: functional, Mus musculus
In short: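 L929 cells blocked 3 h with aminopterin medium. 5'-NH2-dT (1.0 mM) was left out of the 2 h recovery medium that held the compound. Labelled with [3H]-dC 1 μCi/mL; TCA-insoluble incorporation (cpm/h per 5×10^5 cells) compared with parallel control cultures.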

L929 [5] = assay: Stimulation of DNA synthesis in L929 cells in the presence of 5'-NH2-dT; assay type: functional, Mus musculus
LM [6] = assay: Effect on DNA synthesis in mouse LM(TK-) cells blocked in DNA synthesis with Aminopterin at 10e-4 M; assay type: functional
In short: (§1)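 LM(TK-) mouse fibroblasts, 5×10^5 or 1×10^6 per 6-cm dish, grown overnight in DMEM/10% FBS at 37 °C, 5% CO2. Blocked 3 h in medium with heat-inactivated serum, aminopterin 1 μg/mL, glycine and hypoxanthine 15 μg/mL each, no 5'-NH2-dT. Compounds diluted from 10 mM stocks in 50% ethanol-water; controls got vehicle. Recovery 2 h, then [3H]-dC 1 μCi/mL for 1–3 h. Cold 5% TCA-insoluble counts in duplicate; enhancement = rate with compound / rate in parallel controls.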

LM [7] = assay: Effect (10e-4 M) on DNA synthesis in mouse LM(TK-) cells blocked in DNA synthesis with Aminopterin; assay type: functional; in short: as §1
LM [8] = assay: Effect (10e-3 M) on DNA synthesis in mouse LM(TK-) cells blocked in DNA synthesis with Aminopterin; assay type: functional; in short: as §1
L929 [9] = assay: Rate of incorporation of [3H]dC into DNA in mouse L929 cells at 10e-6 concentration; units=cpm/hx 5*10e5 cells; assay type: functional
In short: (§2)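 L929 cells seeded at 5×10^5 or 1×10^6 per dish in DMEM/10% FBS, overnight at 37 °C, 5% CO2. Blocked 3 h in medium with heat-inactivated serum, aminopterin 1 μg/mL, glycine and hypoxanthine 15 μg/mL each, and 1.0 mM 5'-NH2-dT. Test agent in the same medium for 2 h, then 1 μCi/mL [3H]dC for 1–3 h. Cold 5% TCA-insoluble counts in duplicate, scaled to cell counts.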

L929 [10] = assay: Rate of incorporation of [3H]dC into DNA in mouse L929 cells at 10e-5 concentration; units=cpm/hx 5*10e5 cells; assay type: functional; in short: as §2
LM [11] = assay: Effect (10e-6 M) on DNA synthesis in mouse LM(TK-) cells blocked in DNA synthesis with Aminopterin; assay type: functional
In short: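 LM(TK-) fibroblasts seeded and cultured overnight. Blocked 3 h in heat-inactivated-serum medium with aminopterin 1 μg/mL, glycine and hypoxanthine 15 μg/mL, no 5'-NH2-dT. Compound diluted from 10 mM stock in 50% ethanol-water and applied 2 h. Then [3H]dC 1 μCi/mL; acid-insoluble radioactivity measured in duplicate. Effect expressed as incorporation rate relative to parallel vehicle controls.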

LM [12] = assay: Effect (10e-5 M) on DNA synthesis in mouse LM(TK-) cells blocked in DNA synthesis with Aminopterin; assay type: functional; in short: as §1

SMILES: CC(=O)O[C@H]1C[C@H](n2cc(C)c(=O)[nH]c2=O)O[C@@H]1CO
half-life [1]: 135 h

SMILES: CCN(CC)CCCC[N+](CC)(CC)CCCCC(=O)O[C@H]1C[C@H](n2cc(C)c(=O)[nH]c2=O)O[C@@H]1COP(=O)([O-])O
Incorporation rate (L929 [3]): 782 c.p.m. hr-1 and 821 c.p.m. hr-1

SMILES: CC[N+](CC)(CC)CC[N+](CC)(CC)CCCCC(=O)O[C@H]1C[C@H](n2cc(C)c(=O)[nH]c2=O)O[C@@H]1COP(=O)([O-])[O-]
Incorporation rate (L929 [4]): 5462 c.p.m. hr-1 | Incorporation rate (L929 [2]): 673 c.p.m. hr-1 and 1103 c.p.m. hr-1 | Incorporation rate (L929 [5]): 808 c.p.m. hr-1 | Incorporation rate (LM [6]): 171 c.p.m. hr-1

SMILES: CC[N+](CC)(CC)CCCC[N+](CC)(CC)CCCCC(=O)O[C@H]1C[C@H](n2cc(C)c(=O)[nH]c2=O)O[C@@H]1CO.[Cl-].[Cl-]
half-life [1]: 87 h

SMILES: Cc1cn([C@H]2C[C@H](O)[C@@H](CO)O2)c(=O)[nH]c1=O [DOXRIBTIMINE]
Incorporation rate (LM [8]): 213 c.p.m. hr-1 | Incorporation rate (L929 [9]): 465 c.p.m. hr-1 | Incorporation rate (LM [7]): 228 c.p.m. hr-1 and 251 c.p.m. hr-1 | Incorporation rate (L929 [10]): 2937 c.p.m. hr-1 | Incorporation rate (LM [11]): 185 c.p.m. hr-1 | Incorporation rate (L929 [2]): 28200 c.p.m. hr-1 | Incorporation rate (LM [12]): 204 c.p.m. hr-1

SMILES: Cc1cn([C@H]2C[C@H](O)[C@@H](COP(=O)(O)O)O2)c(=O)[nH]c1=O [THYMIDINE MONOPHOSPHATE]
Incorporation rate (LM [8]): 596 c.p.m. hr-1 and 668 c.p.m. hr-1 and 837 c.p.m. hr-1 | Incorporation rate (LM [7]): 381 c.p.m. hr-1 and 295 c.p.m. hr-1 | Incorporation rate (LM [12]): 323 c.p.m. hr-1 and 256 c.p.m. hr-1

More lines, main results first:

half-life [1]: 28 h
SMILES: CCN(CC)CC[N+](CC)(CC)CCCC(=O)O[C@H]1C[C@H](n2cc(C)c(=O)[nH]c2=O)O[C@@H]1COP(=O)([O-])O

half-life [1]: 74 h
SMILES: CCN(CC)CCC[N+](CC)(CC)CCCCC(=O)O[C@H]1C[C@H](n2cc(C)c(=O)[nH]c2=O)O[C@@H]1COP(=O)([O-])O
Incorporation rate (L929 [2]): 605 c.p.m. hr-1 and 504 c.p.m. hr-1

half-life [1]: 72 h
SMILES: CC[N+](CC)(CC)CCC[N+](CC)(CC)CCCCC(=O)O[C@H]1C[C@H](n2cc(C)c(=O)[nH]c2=O)O[C@@H]1COP(=O)([O-])[O-]

half-life [1]: 85 h
SMILES: CC[N+](CC)(CC)CCCC[N+](CC)(CC)CCCCC(=O)O[C@H]1C[C@H](n2cc(C)c(=O)[nH]c2=O)O[C@@H]1COP(=O)([O-])[O-]
Incorporation rate (L929 [4]): 7462 c.p.m. hr-1 | Incorporation rate (LM [7]): 204 c.p.m. hr-1 and 147 c.p.m. hr-1 | Incorporation rate (L929 [2]): 1356 c.p.m. hr-1 and 1299 c.p.m. hr-1 | Incorporation rate (L929 [5]): 1135 c.p.m. hr-1

half-life [1]: 28 h
SMILES: CCN(CC)CC[N+](CC)(CC)CCCC(=O)O[C@H]1C[C@H](n2cc(C)c(=O)[nH]c2=O)O[C@@H]1CO.Cl.[Cl-]
